# Reference: ChEMBL document CHEMBL5724801, “EUbOPEN Chemogenomics Library - Multiplex” (2024)
# Several values for one entry are separate records, joined by “and”; a condition that tells them apart may be missing. Identical values can stand only once.
# How the values were obtained:
# [1] = test system: Fibroblast; experiment: Multiplex assay against human fibroblast; type: toxicity, cell-based
# Summary of the method: (§1)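 Compound was added to live cells that had been stained at seeding with Hoechst33342, BioTracker Green Microtubule Cytoskeleton Dye, MitoTracker Red and Annexin V Alexa Fluor 680, and imaging followed on a CQ1 microscope at 37°C and 5% CO2. CellPathfinder machine-learning gating divided cells into Hoechst high-intensity objects or normal cells, normal cells into healthy, pyknosed or fragmented nuclei, and pyknosed cells into mitotic or apoptotic. Tubulin, mitochondrial-mass and membrane-permeability phenotypes are per cents of healthy-nucleus cells.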
# [2] = test system: HEK-293T; experiment: Multiplex assay against HEK293T; type: toxicity, cell-based; conditions: human; summary of the method: as §1
# [3] = 12 h, 1 µM, compound concentration 1 uM
# [4] = 12 h, 10 µM, compound concentration 10 uM
# [5] = 24 h, 1 µM, compound concentration 1 uM
# [6] = 24 h, 10 µM, compound concentration 10 uM
# [7] = 48 h, 1 µM, compound concentration 1 uM
# [8] = 48 h, 10 µM, compound concentration 10 uM
smiles,measurement,setting,value
Cc1ccc(F)cc1C(=O)Nc1ccc(C(=O)N2Cc3cccn3Cc3ccccc32)c(Cl)c1 [LIXIVAPTAN],Population Apoptotic (%),[1]; [3],40% and 50%
same,Population Fragmented Nuclei (%),[1]; [3],11% and 30%
same,Population Healthy Nuclei (%),[1]; [3],73% and 47%
same,Population Hoechst High Intensity Objects (%),[1]; [3],5% and 3%
same,Population Membrane Permeable-Phenotype (%),[1]; [3],0% and 1%
same,Population Mitochondria Different-Phenotype (%),[1]; [3],3% and 9%
same,Population Mitotic Cells (%),[1]; [3],59% and 50%
same,Population Normal (%),[1]; [3],94% and 96%
same,Population Pyknosed Nuclei (%),[1]; [3],15% and 21%
same,Population Tubulin-Different-Phenotype (%),[1]; [3],28% and 38%
same,Total Cell Count,[1]; [3],186 and 117
same,Population Apoptotic (%),[1]; [4],34% and 31%
same,Population Fragmented Nuclei (%),[1]; [4],18% and 27%
same,Population Healthy Nuclei (%),[1]; [4],58% and 46%
same,Population Hoechst High Intensity Objects (%),[1]; [4],0% and 5%
same,Population Membrane Permeable-Phenotype (%),[1]; [4],2% and 6%
same,Population Mitochondria Different-Phenotype (%),[1]; [4],5% and 10%
same,Population Mitotic Cells (%),[1]; [4],65% and 68%
same,Population Normal (%),[1]; [4],99% and 94%
same,Population Pyknosed Nuclei (%),[1]; [4],23% and 25%
same,Population Tubulin-Different-Phenotype (%),[1]; [4],62% and 72%
same,Total Cell Count,[1]; [4],137 and 179
same,Population Apoptotic (%),[1]; [5],50% and 32%
same,Population Fragmented Nuclei (%),[1]; [5],12% and 33%
same,Population Healthy Nuclei (%),[1]; [5],73% and 43%
same,Population Hoechst High Intensity Objects (%),[1]; [5],1% and 3%
same,Population Membrane Permeable-Phenotype (%),[1]; [5],1% and 5%
same,Population Mitochondria Different-Phenotype (%),[1]; [5],0% and 5%
same,Population Mitotic Cells (%),[1]; [5],50% and 67%
same,Population Normal (%),[1]; [5],98% and 96%
same,Population Pyknosed Nuclei (%),[1]; [5],14% and 23%
same,Population Tubulin-Different-Phenotype (%),[1]; [5],33% and 52%
same,Total Cell Count,[1]; [5],172 and 126
same,Population Apoptotic (%),[1]; [6],25% and 51%
same,Population Fragmented Nuclei (%),[1]; [6],19% and 26%
same,Population Healthy Nuclei (%),[1]; [6],63% and 51%
same,Population Hoechst High Intensity Objects (%),[1]; [6],0% and 5%
same,Population Membrane Permeable-Phenotype (%),[1]; [6],2% and 11%
same,Population Mitochondria Different-Phenotype (%),[1]; [6],8% and 12%
same,Population Mitotic Cells (%),[1]; [6],75% and 48%
same,Population Normal (%),[1]; [6],99% and 94%
same,Population Pyknosed Nuclei (%),[1]; [6],17% and 22%
same,Population Tubulin-Different-Phenotype (%),[1]; [6],63% and 82%
same,Total Cell Count,[1]; [6],142 and 174
same,Population Apoptotic (%),[1]; [7],63% and 50%
same,Population Fragmented Nuclei (%),[1]; [7],18% and 37%
same,Population Healthy Nuclei (%),[1]; [7],68% and 40%
same,Population Hoechst High Intensity Objects (%),[1]; [7],8% and 0%
same,Population Membrane Permeable-Phenotype (%),[1]; [7],0% and 4%
same,Population Mitochondria Different-Phenotype (%),[1]; [7],3% and 11%
same,Population Mitotic Cells (%),[1]; [7],36% and 50%
same,Population Normal (%),[1]; [7],91% and 99%
same,Population Pyknosed Nuclei (%),[1]; [7],13% and 21%
same,Population Tubulin-Different-Phenotype (%),[1]; [7],28% and 53%
same,Total Cell Count,[1]; [7],181 and 111
same,Population Apoptotic (%),[1]; [8],70% and 73%
same,Population Fragmented Nuclei (%),[1]; [8],25% and 36%
same,Population Healthy Nuclei (%),[1]; [8],62% and 51%
same,Population Hoechst High Intensity Objects (%),[1]; [8],2% and 5%
same,Population Membrane Permeable-Phenotype (%),[1]; [8],0% and 6%
same,Population Mitochondria Different-Phenotype (%),[1]; [8],13%
same,Population Mitotic Cells (%),[1]; [8],29% and 26%
same,Population Normal (%),[1]; [8],97% and 94%
same,Population Pyknosed Nuclei (%),[1]; [8],11%
same,Population Tubulin-Different-Phenotype (%),[1]; [8],69% and 78%
same,Total Cell Count,[1]; [8],149 and 170
same,Population Apoptotic (%),[2]; [3],36% and 40%
same,Population Fragmented Nuclei (%),[2]; [3],5% and 6%
same,Population Healthy Nuclei (%),[2]; [3],83% and 74%
same,Population Hoechst High Intensity Objects (%),[2]; [3],7% and 5%
same,Population Membrane Permeable-Phenotype (%),[2]; [3],0%
same,Population Mitochondria Different-Phenotype (%),[2]; [3],45% and 57%
same,Population Mitotic Cells (%),[2]; [3],63% and 60%
same,Population Normal (%),[2]; [3],92% and 94%
same,Population Pyknosed Nuclei (%),[2]; [3],10% and 19%
same,Population Tubulin-Different-Phenotype (%),[2]; [3],38% and 32%
same,Total Cell Count,[2]; [3],486 and 335
same,Population Apoptotic (%),[2]; [4],46% and 50%
same,Population Fragmented Nuclei (%),[2]; [4],6%
same,Population Healthy Nuclei (%),[2]; [4],70% and 67%
same,Population Hoechst High Intensity Objects (%),[2]; [4],10% and 6%
same,Population Membrane Permeable-Phenotype (%),[2]; [4],0% and 1%
same,Population Mitochondria Different-Phenotype (%),[2]; [4],75% and 81%
same,Population Mitotic Cells (%),[2]; [4],53% and 50%
same,Population Normal (%),[2]; [4],89% and 93%
same,Population Pyknosed Nuclei (%),[2]; [4],22% and 25%
same,Population Tubulin-Different-Phenotype (%),[2]; [4],78% and 67%
same,Total Cell Count,[2]; [4],339 and 357
same,Population Apoptotic (%),[2]; [5],30% and 36%
same,Population Fragmented Nuclei (%),[2]; [5],9% and 10%
same,Population Healthy Nuclei (%),[2]; [5],77% and 76%
same,Population Hoechst High Intensity Objects (%),[2]; [5],5% and 7%
same,Population Membrane Permeable-Phenotype (%),[2]; [5],0%
same,Population Mitochondria Different-Phenotype (%),[2]; [5],30% and 42%
same,Population Mitotic Cells (%),[2]; [5],69% and 63%
same,Population Normal (%),[2]; [5],94% and 92%
same,Population Pyknosed Nuclei (%),[2]; [5],13%
